# Shown are actives, neighbours in structure and some others; about 3.8% of the full set was active somewhere.
# KCNK9 block – human KCNK9 channel inhibition. B-score at 10 µM. AID 488922. 1.2% of 310,000 active. HEK293 KCNK9, FluxOR thallium flux fluorescence; stronger effect = lower value;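 active means ratio B-score over 3 SD below the library mean, with starting fluorescence within 5 SD of its mean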;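 further: negative B-score means less thallium flux so channel inhibition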
# Kir21 block – inhibitors of mouse Kir2.1 inward-rectifier potassium channel. P35561. 0.85% of 310,000 active. B-score at 10 µM. HEK293-Kir2.1, FluxOR thallium flux fluorescence; stronger effect = lower value;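 active means fluorescence ratio B-score at or below minus 3 SD of library scores, with starting-brightness B-score within 2 SD, cut at about -4.2 in these data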;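 further: channel flux triggered by added potassium and thallium sulfate stimulus; B-score of peak minus minimum fluorescence over baseline after thallium stimulus; more negative B-score means stronger Kir2.1 block with less thallium influx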
# KCNQ1 block – inhibitors of human KCNQ1 potassium channel; CHO-K1 KCNQ1, FluxOR thallium flux fluorescence; stronger effect = higher value; 1.3% of 310,000 active; B-score at 10 µM;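 active means compounds whose thallium flux B-score, printed positive for inhibition, exceeds three library SD while starting fluorescence stays within three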;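 further: channel opened by potassium depolarization with thallium stimulus after 20 min compound exposure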
# KCNK3 block – human KCNK3 channel inhibition, primary screen. O14649. CHO-KCNK3 thallium flux, FluxOR fluorescence; stronger effect = lower value. B-score at 10 µM. 0.84% of 340,000 active. AID 602410;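 active means B-score under library mean minus 4 SD, starting fluorescence ratio at most library mean plus 5 SD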;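 further: more negative B-score means stronger inhibition of thallium flux through KCNK3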
# Target sequence (O14649 whole entry, looked up): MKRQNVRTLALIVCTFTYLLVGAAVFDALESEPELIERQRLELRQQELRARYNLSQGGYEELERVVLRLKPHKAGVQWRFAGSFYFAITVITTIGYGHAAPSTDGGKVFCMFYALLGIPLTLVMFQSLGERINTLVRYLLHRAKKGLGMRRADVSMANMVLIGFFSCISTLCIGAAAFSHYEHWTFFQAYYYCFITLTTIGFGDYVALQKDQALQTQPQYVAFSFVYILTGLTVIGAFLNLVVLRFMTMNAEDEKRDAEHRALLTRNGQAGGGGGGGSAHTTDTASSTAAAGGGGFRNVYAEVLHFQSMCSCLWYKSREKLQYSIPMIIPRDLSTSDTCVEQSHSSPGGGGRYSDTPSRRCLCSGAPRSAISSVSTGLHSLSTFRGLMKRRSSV
# hERG protect – compounds protecting human hERG from proarrhythmic drug block. Q12809. AID 1511. 0.51% of 310,000 active. activation (rescue from dofetilide block), less the hit threshold, % at 10 µM. CHO-hERG, FluxOR thallium flux, dofetilide IC70 present;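 active means activation above the mean of controls blocked by dofetilide plus 5 SD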;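 further: thallium influx through hERG after potassium depolarization seen as dye fluorescence rise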
# KCNQ1 act – human KCNQ1 channel potentiation or activation | P51787 | CHO-K1 KCNQ1, thallium flux FluxOR fluorescence; stronger effect = higher value | B-score at 10 µM | 0.35% of 310,000 active;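 active means fluorescence ratio B-score, a plate-corrected score, at least three library SD, with initial intensity B-score within 5 SD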
#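 Assay system: stable KCNQ1 CHO-K1 line; medium: assay buffer, equal DMSO in all wells; timing: 90 min dye loading and 20 min compound exposure, both at room temperature; technique: kinetic FluxOR thallium fluorescence, 10-s 1-Hz baseline, 110-s post-stimulus read; read-out basis: B score of baseline-normalized fluorescence ratio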
# KCNK9 block conf – confirmation of human KCNK9 potassium channel inhibitors; shares compounds with KCNK9 block; HEK293 KCNK9 cells, FluxOR thallium flux fluorescence; inhibition, % at 10 µM; 43% of 4,900 active; AID 492992;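 active means thallium signal inhibited by more than 5 SD of the compound-free buffer control wells, on both duplicate plates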;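 further: 0% = assay buffer control wells without compound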
# Kir21 sel – mouse Kir2.1 off-target activity of KCNK9 modulators | AID 492993 | shares compounds with KCNK9 block | Kir2.1 cells, FluxOR thallium flux fluorescence | 4% of 4,900 active | inhibition, % at 10 µM;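 active means thallium signal drop more than 5 SD beyond the mean of the no-compound control wells, seen in both duplicate plates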;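 further: signal is fluorescence rise after thallium addition divided by baseline fluorescence; plate controls were assay buffer only for no effect and full block by chlorpromazine control for full effect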
# KCNK9 uninduced – second check of KCNK9 modulator effects in non-induced HEK293 cells | shares compounds with KCNK9 block | FluxOR thallium flux | inhibition, % at 10 µM | 40% of 4,900 active | AID 492997;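 active means thallium signal drop beyond 5 SD of the untreated control mean, on both duplicate plates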;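 further: plate controls were buffer only IC0 wells for no effect and SID17386958 at its maximal inhibitory level for full effect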
# Active calls of the source: *; i = inactive; . = no result given.
SMILES,KCNK9 block,Kir21 block,KCNQ1 block,KCNK3 block,hERG protect,KCNQ1 act,KCNK9 block conf,Kir21 sel,KCNK9 uninduced
COc1cc2c(cc1OC)C(O)C(O)(CO)C(C(=O)O)C2c1cc(OC)c(OC)c(OC)c1 (stereo not given),.,.,.,i,.,.,.,.,.
CCc1nnc(NS(=O)(=O)c2ccc(NCc3cc(Cl)ccc3O)cc2)s1,i,0.77,i,i,-12,i,i,i,i
CCCCN(C(=O)Cc1ccc(S(=O)(=O)N2CCOCC2)s1)c1ccccc1,i,-0.4,i,i,-7,i,i,i,i
O=C(Cc1cccs1)NC(c1ccccc1)c1ccccc1,i,-0.07,i,i,-9,i,.,.,.
Cc1cc(C)nc(SCc2nnc(SCc3ccccc3Cl)o2)n1,-8.5*,-2,i,i,-12,i,47%*,i,i
CCN1C(=O)[C@H]2[C@@H](c3ccc(-c4cccc(Cl)c4)c(OC)c3)N[C@@](CC(C)C)(C(=O)OC)[C@H]2C1=O,-9.9*,-0.67,i,i,-9,i,44%*,i,44%*
CCCCCCn1c(N2CCN(c3ccccc3)CC2)nc2c1c(=O)n(C)c(=O)n2C,-8.5*,2.5,i,i,-23,i,43%*,i,40%*
COc1ccc(OC)c(Nc2cc(-c3ccccc3)nc(N)n2)c1,-8.2*,0.01,i,.,-11,i,32%*,i,i
O=C(COC(=O)C1CCCCC1)NCCc1ccccc1,.,.,.,i,.,.,.,.,.
CC(=O)OCC(=O)Nc1ccc(Br)c(C)c1,i,2.3,i,i,-9,i,.,.,.
CCOC(=O)C1CCN(C(=O)Nc2cccc(Cl)c2)CC1,i,1.6,i,i,-9,i,.,.,.
CC(C)C(CCNC1CCN(C)CC1)c1ccc(Cl)cc1 (stereo not given),i,-1.4,i,i,-6,i,.,.,.
CC(C)C[C@H](NC(=O)OC(C)(C)C)C(=O)N/N=C/c1ccc2nccnc2c1,i,0.56,i,i,-12,i,.,.,.
CC1CCN(CCCNC(=O)c2cc3c(Cl)nc4ccccc4c3s2)CC1,i,0.56,i,i,-14,i,.,.,.
CCOc1ccc(S(=O)(=O)N2CCOCC2)cc1[N+](=O)[O-],i,0.6,i,i,-17,i,.,.,.
COc1ccc(C(c2nnnn2Cc2ccccc2)N2CCN(c3nc4ccccc4s3)CC2)cc1OC (stereo not given),-8.7*,-0.41,i,i,-10,i,i,i,i
CC1CC(C)CN(S(=O)(=O)c2ccc(C(=O)N3CCN(c4ccccc4)CC3)cc2)C1 (stereo not given),i,0.64,i,i,-5,i,i,i,i
COc1ccc(SC[C@H](Cc2ccccc2)N2CCN(C)CCC2=O)cc1,i,-3.3,i,i,-8,i,.,.,.
Cc1ccc(S(=O)(=O)N(C)C)cc1-n1c(SCC(=O)Nc2ccc(F)cc2)nc2ccccc2c1=O,-9.7*,2,i,i,-6,i,50%*,i,24%*
COc1c2c(c(CCC(=O)O)c3c1C=CC(C)(C)O3)OC(C)(C)C=C2,.,.,.,i,.,.,.,.,.
COc1cc(CN2CCN(Cc3ccc(C(F)(F)F)cc3)CC2)cc(OC)c1OC,i,1.2,i,i,-5,i,i,i,i

# Assay outcomes deposited in PubChem by Johns Hopkins Ion Channel Center.
